The results in this text go back to ChEMBL document CHEMBL1821603, “Bivalent bendamustine and melphalan derivatives as anticancer agents” (Eur J Med Chem, 2011).

As usually defined, the half-life is how long it takes for the measured level to halve. Usually T/C stands for the result in the treated group divided by that in the control group, in per cent.

The source made the active and inactive calls. The calls are words filed in the database; no cut-off is given here.

One data set relates to MDA-MB-231. Put plainly: Antiproliferative activity against human MDA-MB-231 cells after 72 hrs by crystal violet staining. The data set is classed as functional, cell-based. A digest of the protocol:
(§1)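 MCF-7 or MDA-MB-231 cells (ATCC) in DMEM high glucose with 5% FCS, seeded at 7500 cells/mL and grown 3 days at 37 °C, 5% CO2. Compound was added from a DMF or methanol stock and incubated 72 h. Cells were glutardialdehyde-fixed and stained with crystal violet, and the dye was extracted with 70% ethanol for OD 578 nm. T/Ccorr = (T−C0)/(C−C0)×100, where C0 is the OD before treatment. Run 3 times.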

In data set [1] the test system is MCF7. Put plainly: Cytotoxicity against human MCF7 cells at 10 uM after 72 hrs by crystal violet staining. It is filed as functional, cell-based. A digest of the protocol: (§2)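 MCF-7 cells in DMEM high glucose with 5% FCS were seeded at 7500 cells/mL and grown 3 days at 37 °C, 5% CO2. Then exposed 72 h to compound added from a DMF or methanol stock. Biomass was read by crystal violet staining of glutardialdehyde-fixed cells, with 70% ethanol extraction and OD at 578 nm, against untreated control and pre-treatment OD. Three runs per substance.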

In data set [2] the test system is MCF7. Put plainly: Cytotoxicity against human MCF7 cells at 1 uM after 72 hrs by crystal violet staining. The data set is classed as functional, cell-based. In a few lines:
as §2

Data set [3] relates to MCF7. Put plainly: Cytotoxicity against human MCF7 cells at 5 uM after 72 hrs by crystal violet staining. It is filed as functional, cell-based. A digest of the protocol: as §2
Data set [4] in a line: Half life in PBS buffer at pH 7.4. It is filed as physicochemical.
Data set [5] has as its system MCF7. Description: Cytostatic effect against human MCF7 cells at 5 uM after 72 hrs by crystal violet staining relative to uncreate control. It is filed as functional, cell-based. A digest of the protocol: as §1
Data set [6] deals with MCF7. Put plainly: Cytostatic effect against human MCF7 cells at 10 uM after 72 hrs by crystal violet staining relative to uncreate control. It is filed as functional. A digest of the protocol: as §1

In the case of `Cn1c(CCCC(=O)O)nc2cc(N(CCCl)CCCl)ccc21`, the result in the data set with MDA-MB-231 was Active. Further, the result in the data set on MCF7 [1], in the data set on MCF7 [2] and with MCF7 [3] was inactive.
With `Cn1c(CCCC(=O)OCCN2C(=O)C=CC2=O)nc2cc(N(CCCl)CCCl)ccc21`, the outcome with MDA-MB-231 and with MCF7 [5] was Active. Besides, the half-life in data set [4] was 10 h.
Turning to `N[C@@H](Cc1ccc(N(CCCl)CCCl)cc1)C(=O)O` [MELPHALAN], the outcome in the data set on MDA-MB-231 was Active. The T/C in the data set with MCF7 [6] is reported as 20%.
For the compound `CC(C)(C)OC(=O)N[C@@H](Cc1ccc(N(CCCl)CCCl)cc1)C(=O)OCCN1C(=O)C=CC1=O`, the outcome in the data set with MDA-MB-231 was Active.
